PGC1a acetyl up: compounds raising PGC1a acetylation signal, primary screen, PGC1a modulator project, cell-based, U2OS, AlphaScreen, signal-increasing mode | 0.21% of 350,000 active | overnight | activation, % at 15.6 µM;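 active = every replicate reaching activation of at least 50%, whatever the mean replicate activation; inconclusive = replicates that disagree or another doubt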;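 also: hits raise the AlphaScreen acetylation signal above neutral controls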
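System: flag-PGC1a/GCN5 U2OS cells / Input: 7000 cells/well / Compound: single test concentration per compound / Incubation: overnight compound treatment, 37 °C / Technique: AlphaScreen on lysates with anti-acetyl-lysine antibody, acceptor and donor beads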
Hep G6PC suppr: suppressors of forskolin-stimulated G6PC mRNA, dose response, PGC-1a acetylation activator project, cell-based, hepatocytes, RT-qPCR, cherry-picked samples. shares compounds with PGC1a acetyl up. primary mouse hepatocytes. G6PC suppression (normalized activity, % of positive control; higher = more suppression), % at 26 µM. 240 tested, under 10 active;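 active = dose curves showing G6PC suppression whose half-maximal dose is at most twice the top valid dose; inconclusive = flat curves with moderate negative activity, or unreliable fits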;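 also: G6PC expression relative to GAPDH housekeeping gene as delta delta Ct; 0% = median of neutral control wells and 100% = median of positive control wells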
PCK1 hep suppr: suppression of PCK1 mRNA in primary hepatocytes, dose response, PGC-1a acetylation activator project, cell-based, primary mouse hepatocytes, RT-qPCR, cherry-pick. shares compounds with PGC1a acetyl up. forskolin-stimulated. PCK1 expression decrease, unspecified at 26 µM. 230 tested, under 10 active. AID 743465, 2014;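 active = compounds lowering PCK1 expression whose fitted half-maximal concentration is at most twice the top tested dose; inconclusive = flat fit with moderate opposite-direction effect, or poor fit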;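 also: values are delta delta Ct of PCK1 relative to GAPDH; higher delta delta Ct means lower PCK1 expression so positive values indicate hits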
PGC1a hep suppr: suppression of PGC-1a mRNA in primary hepatocytes, dose response, PGC-1a acetylation activator project, cell-based, primary mouse hepatocytes, RT-qPCR, cherry-pick | shares compounds with PGC1a acetyl up | PGC-1a mRNA qPCR, forskolin; top dose 26 µM | max activity (PGC-1a expression decrease), % | 240 tested, under 10 active | AID 743467, 2014;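 active = compound lowering PGC-1a expression with fitted half-maximal concentration at most twice its top tested dose; inconclusive = flat curve with moderate opposite-direction effect, or poor fit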;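 also: 0% = neutral control wells median and 100% = positive control wells median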
* hit, by the source's call; i = inactive; ? = inconclusive; . = no result given; [ ] = another dose, or the depositor's remark. Not all results are given here.

SMILES | PGC1a acetyl up | Hep G6PC suppr | PCK1 hep suppr | PGC1a hep suppr
O=C(CCc1nc2ccccc2c(=O)[nH]1)Nc1ccc(N2CCCCC2)cc1 | 100* | 42 | . | 87
CNC[C@@H](CC1CCCCC1)NC[C@H](CC(C)C)NCCc1cccc(C(F)(F)F)c1 | -88 | . | . | .
C/C(=N/NC(=O)CNC(=O)c1ccccn1)c1ccc([N+](=O)[O-])cc1 | -44 | . | . | .
O=C(Nc1ccc(CN2CCOCC2)cc1)c1ccc(F)cc1 | -54 | . | . | .
O=C(C1CCC1)N1CCN(S(=O)(=O)c2ccccc2)CC1 | ? | 11 | 1.2 | 118
O=C(CSc1nc(O)cc(=O)n1-c1ccccc1)N1CCCCC1 | -44 | . | . | .
O=C1C2C3C=CC(C4CC34)C2C(=O)N1/N=C/c1c[nH]c2ccccc12 (stereo not given) | -106 | . | . | .
CCOC(=O)c1ccccc1NS(=O)(=O)c1ccc(OCC)cc1 | ? | 17 | 50 | 70
COc1cc(C)c(CN2CCN(S(=O)(=O)c3ccc(Cl)s3)CC2)cc1OC | 79* | 66 | 91 | ?
Cc1cc(C)c2c(-n3cccc3)c(C(=O)NNS(=O)(=O)c3ccccc3)sc2n1 | 173* | . | . | ?
CCOC(=O)C1=C(Nc2ccccc2)OCC1=O | -47 | . | . | .
CC(C)C(=O)Nc1ccc(NC(=O)c2ccc([N+](=O)[O-])cc2Cl)cc1 | -52 | . | . | .
Cc1cc(N)c2cc(NC(=O)/C=C/c3ccccc3Cl)ccc2n1 | -80 | . | . | .
COC(=O)c1ccc(OC)c(OC2CCCC2)c1 | -89 | . | . | .
C[C@@H]1CN([C@H](C)CO)C(=O)CCCn2nncc2CO[C@H]1CN(C)C(=O)C1CC1 | -51 | . | . | .
Cc1nn(CCCC(=O)O)c(C)c1[N+](=O)[O-] | -42 | . | . | .
CC(=O)c1c(C)oc2ccc(N(C(C)=O)S(=O)(=O)c3ccc(Cl)c([N+](=O)[O-])c3)cc12 | -61 | . | . | .
O=[N+]([O-])c1ccc(Oc2ccc(F)cc2)c2ccncc12 | -43 | . | . | .
CCOC(=O)c1c(C)n(C)c2cc(Br)c(O)c(O)c12 | -47 | . | . | .
Cc1ccc(S(=O)(=O)NC(CC(C)C)C(=O)N2CCCCCCC2)cc1 (stereo not given) | 64* | 7 | 77 | 77
COCC#Cc1ccc2c(c1)O[C@H](CN(C)C(=O)CN(C)C)[C@@H](C)CN([C@@H](C)CO)S2(=O)=O | -58 | . | . | .
CC(=O)c1ccc(OCC(=O)OCC(=O)Nc2sccc2C(N)=O)cc1 | 56* | 9 | 17[8 µM] | 58
CC(=O)CS(=O)(=O)c1ccc(Oc2ccc(S(=O)(=O)CC(C)=O)cc2)cc1 | -41 | . | . | .
CO[C@@H](C(=O)N(C)C[C@H]1OCc2ccccc2-c2c(n(C)c3ccccc23)C(=O)N([C@H](C)CO)C[C@H]1C)c1ccccc1 | 72* | 8 | 32 | 79
Cc1nnc(NCc2ccccc2)c2ccccc12 | ? | . | 11 | 84
SMILES | PGC1a acetyl up | Hep G6PC suppr | PCK1 hep suppr | PGC1a hep suppr
CO[C@@H]1CN(C)C(=O)c2ccc(NC(=O)Nc3c(C)noc3C)cc2OC[C@H](C)N(CC2CC2)C[C@@H]1C | -101 | . | . | .
Nc1ncc([N+](=O)[O-])c(N2CCCCCC2)n1 | -53 | . | . | .
CC(C)NC(=O)N(C)C[C@H]1OCCCC[C@@H](C)Oc2ccc(NC(=O)CCCN(C)C)cc2C(=O)N([C@@H](C)CO)C[C@@H]1C | -51 | . | . | .
CSCC(O)Cn1[nH]c(=O)c2cc(Cl)c(Cl)cc2c1=O (stereo not given) | -84 | . | . | .
CCOC(=O)C1=C(CS(=O)(=O)c2ccccc2)NC(=O)NC1c1ccc(O)c(OC)c1 (stereo not given) | -52 | . | . | .
Cc1ccc(-c2cc(C(=O)NCC3CCCO3)c3ccccc3n2)cc1C (stereo not given) | -46 | . | . | .
COc1ccc(C(CNC(=O)c2cccc(N(C)C)c2)N2CCCC2)cc1 (stereo not given) | -47 | 176 | 121 | 28
COC(=O)C[C@H]1c2cc(C(F)(F)F)ccc2S(=O)(=O)N1Cc1ccc(OC)cc1 | 106* | 29 | 70 | 68
O=C(C[C@H]1CC[C@@H]2[C@H](COC[C@@H](O)CN2S(=O)(=O)c2ccc(F)cc2)O1)NCCN1CCCCC1 | -47 | . | . | .
O=C(CC(C(=O)O)c1c[nH]c2ccccc12)c1ccccc1 (stereo not given) | -81 | . | . | .
Cc1ccc(C(=O)N2CCN(c3ccc(NC(=O)c4ccc(Br)o4)cc3)CC2)cc1 | ? | -37 | -21 | 63
Cc1ccccc1Oc1cc(-n2ncc(Cl)c(Cl)c2=O)ncn1 | -69 | . | . | .
COC(=O)c1cc(S(=O)(=O)N2CCN(c3ccc(C(C)=O)cc3)CC2)c[nH]1 | ? | -40 | -54 | -28
C[C@H](CO)N1C[C@H](C)[C@@H](CN(C)C(=O)c2ccccn2)Oc2ncc(-c3cccc(C#N)c3)cc2C1=O | -58 | . | . | .
COc1ccccc1-c1ccc([C@@H]2[C@@H](CO)N(C(C)=O)C23CN(C(C)=O)C3)cc1 | -55 | . | . | .
O=C(Nc1cccc(F)c1)N1CC(=O)N2[C@@H](CO)[C@@H](c3ccc(C#Cc4cccnc4)cc3)[C@@H]2C1 | -41 | . | . | .
Cc1cccc(CS(=O)(=O)c2nnc([C@H](Cc3ccccc3)NC(=O)OC(C)(C)C)o2)c1 | -60 | . | . | .
CCOc1ccc(C(C)=O)cc1CSC(=N)N | -40 | . | . | .
C[C@@H]1CN([C@H](C)CO)C(=O)c2c(c3ccccc3n2C)-c2ccccc2CO[C@@H]1CN(C)C(=O)c1ccccc1 | 58* | 73 | ? | ?
O=S(=O)(c1ccc(N2CCC(c3ccc(Cl)cc3)=N2)cc1)N(CCO)CCO | -43 | . | . | .
CCCCC(=O)NCCc1cc2c(OC)ccc(OC)c2[nH]c1=O | -44 | . | . | .
CCOC(=O)C1(Cc2ccccc2)CCN(Cc2cccc(OC)c2O)CC1 | 84* | 20 | 39 | ?
COc1cccc2cc(C(C)N(CCCN3CCOCC3)C(=S)Nc3cc(C)ccc3C)oc12 (stereo not given) | -44 | . | . | .
COc1ccc(-c2cc(-c3ccccc3)c(C#N)c(S(C)=O)n2)cc1 (stereo not given) | -85 | . | . | .
Nc1ncnc(NCc2ccc(F)cc2)c1[N+](=O)[O-] | -50 | . | . | .
SMILES | PGC1a acetyl up | Hep G6PC suppr | PCK1 hep suppr | PGC1a hep suppr
CCOc1ccc(NS(=O)(=O)c2ccc3c(c2)oc(=O)n3C)cc1 | -46 | . | . | .
C[C@@H](C(=O)Nc1cc(C(F)(F)F)ccc1N1CCOCC1)N1C(=O)C2CC=CCC2C1=O (stereo not given in full) | -41 | . | . | .
Cc1c(C(=O)OCC(=O)c2c(N)n(CC(C)C)c(=O)n(C)c2=O)oc2ccccc12 | 64* | 66 | 81 | 9
O=C(NCc1cccs1)C1Cc2c(-c3ccc(Cl)cc3)ccnc2O1 (stereo not given) | 101* | 13 | 6.5 | 48
CCOc1ccc(N(C(=O)Nc2ccccc2)C2=NCCC2)cc1 | -44 | . | . | .
CCC(CC)C(=O)c1c[nH]c(C(=O)NCc2ccccc2)c1 | ? | -46 | -8.8 | 37
CC(C)(C)c1ccc(C(=O)c2c[nH]c(C(=O)NCc3cccnc3)c2)cc1 | 257* | -28 | . | ?
COc1ccc(CN(CCC(C)C)S(=O)(=O)c2ccccc2Br)cc1 | 74* | . | 51 | 99
Cc1ccc(O)c(/C=N/NC(=O)CN2CCCC2)c1 | -84 | . | . | .
CCn1nc(C)c(CN2CCc3c([nH]c4ccccc34)C2C(C)(C)C)c1C (stereo not given) | 150* | -24 | ? | 51
COc1ccc(CCN2C(=O)N(c3ccc(OC)cc3)C(=O)C2CC(=O)Nc2ccccc2)cc1 (stereo not given) | -48 | . | . | .
CC(=O)OC[C@]12CC[C@H]3[C@@](C)(CC[C@H]4C(C)(C)CCC[C@]34C)[C@@H]1CC(C1=CC(=O)OC1O)O2 (stereo not given in full) | -87 | . | . | .
Fc1cccc(CN2C[C@@H]3N[C@H](C2)[C@@H]3c2ccc(-c3cccc(F)c3)cc2)c1 | -99 | . | . | .
Cc1ccc2oc(-c3ccc(NC(=O)c4cccnc4)cc3)nc2c1 | 73* | 5 | -7 | 83

Bioassay records as filed in PubChem.
